Test results as given in ChEMBL document CHEMBL5724801, “EUbOPEN Chemogenomics Library - Multiplex” (2024).
Values joined by “and” are separate entries in the source; they are usually repeats but may differ in a detail not shown here. Equal values may be shown once.

Assays:
HEK-293T = experiment: Multiplex assay against HEK293T; assay type: toxicity, cell-based; settings: human
Method in brief: (§1)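 Values for tubulin, mitochondrial-mass and membrane-permeability phenotypes are per cents of cells with healthy nuclei. These cells were identified by CellPathfinder machine-learning gating of live cells that had been stained at seeding with Hoechst33342, BioTracker Green Microtubule Cytoskeleton Dye, MitoTracker Red and Annexin V Alexa Fluor 680 and imaged on a CQ1 microscope at 37°C and 5% CO2 after compound addition. The gating first set Hoechst high-intensity objects apart from normal cells, then split normal cells into healthy, pyknosed or fragmented nuclei, and pyknosed cells into mitotic or apoptotic.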

U2OS = experiment: Multiplex assay against U2OS; assay type: toxicity, cell-based; settings: human; method in brief: as §1
[1] = 24 h, 1 µM, compound concentration 1 uM
[2] = 24 h, 10 µM, compound concentration 10 uM
[3] = 48 h, 1 µM, compound concentration 1 uM
[4] = 48 h, 10 µM, compound concentration 10 uM
[5] = 12 h, 1 µM, compound concentration 1 uM
[6] = 12 h, 10 µM, compound concentration 10 uM

Q: `O=C1COc2nccc(-c3ccccc3F)c2CN1Cc1cc(C(F)(F)F)cc(C(F)(F)F)c1` was tested. Which “Total Cell Count” value (HEK-293T; [1]) did it give?
A: 517 and 428

Q: What about the “Population Apoptotic (%)” value (HEK-293T; [2]) of the same molecule?
A: 52% and 36%

Q: What about the “Population Fragmented Nuclei (%)” value (HEK-293T; [2]) of the same molecule?
A: 10% and 7%

Q: And the “Population Healthy Nuclei (%)” value (HEK-293T; [2])?
A: 76% and 79%

Q: And the “Population Hoechst High Intensity Objects (%)” value (HEK-293T; [2])?
A: 5%

Q: What about the “Population Membrane Permeable-Phenotype (%)” value (HEK-293T; [2]) of the same molecule?
A: 0%

Q: And the “Population Mitochondria Different-Phenotype (%)” value (HEK-293T; [2])?
A: 71% and 72%

Q: What about the “Population Mitotic Cells (%)” value (HEK-293T; [2]) of the same molecule?
A: 47% and 63%

Q: What about the “Population Normal (%)” value (HEK-293T; [2]) of the same molecule?
A: 94%

Q: What about the “Population Pyknosed Nuclei (%)” value (HEK-293T; [2]) of the same molecule?
A: 13% and 12%

Q: And the “Population Tubulin-Different-Phenotype (%)” value (HEK-293T; [2])?
A: 68% and 44%

Q: What about the “Total Cell Count” value (HEK-293T; [2]) of the same molecule?
A: 520 and 492

Q: And the “Population Apoptotic (%)” value (HEK-293T; [3])?
A: 27% and 38%

Q: And the “Population Fragmented Nuclei (%)” value (HEK-293T; [3])?
A: 13% and 9%

Q: What about the “Population Healthy Nuclei (%)” value (HEK-293T; [3]) of the same molecule?
A: 80% and 81%

Q: And the “Population Hoechst High Intensity Objects (%)” value (HEK-293T; [3])?
A: 2% and 4%

Q: What about the “Population Membrane Permeable-Phenotype (%)” value (HEK-293T; [3]) of the same molecule?
A: 0%

Q: What about the “Population Mitochondria Different-Phenotype (%)” value (HEK-293T; [3]) of the same molecule?
A: 29% and 23%

Q: And the “Population Mitotic Cells (%)” value (HEK-293T; [3])?
A: 72% and 61%

Q: And the “Population Normal (%)” value (HEK-293T; [3])?
A: 97% and 95%

Q: What about the “Population Pyknosed Nuclei (%)” value (HEK-293T; [3]) of the same molecule?
A: 6% and 8%

Q: What about the “Population Tubulin-Different-Phenotype (%)” value (HEK-293T; [3]) of the same molecule?
A: 14% and 12%

Q: And the “Total Cell Count” value (HEK-293T; [3])?
A: 743 and 574

Q: And the “Population Apoptotic (%)” value (HEK-293T; [4])?
A: 44% and 56%

Q: What about the “Population Fragmented Nuclei (%)” value (HEK-293T; [4]) of the same molecule?
A: 13% and 11%

Q: What about the “Population Healthy Nuclei (%)” value (HEK-293T; [4]) of the same molecule?
A: 75% and 80%

Q: And the “Population Hoechst High Intensity Objects (%)” value (HEK-293T; [4])?
A: 3% and 2%

Q: And the “Population Membrane Permeable-Phenotype (%)” value (HEK-293T; [4])?
A: 0%

Q: And the “Population Mitochondria Different-Phenotype (%)” value (HEK-293T; [4])?
A: 63% and 51%

Q: And the “Population Mitotic Cells (%)” value (HEK-293T; [4])?
A: 55% and 43%

Q: And the “Population Normal (%)” value (HEK-293T; [4])?
A: 96% and 97%

Q: And the “Population Pyknosed Nuclei (%)” value (HEK-293T; [4])?
A: 11% and 7%

Q: What about the “Population Tubulin-Different-Phenotype (%)” value (HEK-293T; [4]) of the same molecule?
A: 46% and 25%

Q: And the “Total Cell Count” value (HEK-293T; [4])?
A: 713 and 669

Q: What about the “Population Apoptotic (%)” value (U2OS; [5]) of the same molecule?
A: 52% and 77%

Q: What about the “Population Fragmented Nuclei (%)” value (U2OS; [5]) of the same molecule?
A: 19% and 23%

Q: What about the “Population Healthy Nuclei (%)” value (U2OS; [5]) of the same molecule?
A: 72% and 67%

Q: What about the “Population Hoechst High Intensity Objects (%)” value (U2OS; [5]) of the same molecule?
A: 4% and 2%

Q: And the “Population Membrane Permeable-Phenotype (%)” value (U2OS; [5])?
A: 6% and 15%

Q: What about the “Population Mitochondria Different-Phenotype (%)” value (U2OS; [5]) of the same molecule?
A: 2% and 9%

Q: What about the “Population Mitotic Cells (%)” value (U2OS; [5]) of the same molecule?
A: 47% and 22%

Q: What about the “Population Normal (%)” value (U2OS; [5]) of the same molecule?
A: 95% and 97%

Q: And the “Population Pyknosed Nuclei (%)” value (U2OS; [5])?
A: 8%

Q: What about the “Population Tubulin-Different-Phenotype (%)” value (U2OS; [5]) of the same molecule?
A: 4% and 11%

Q: And the “Total Cell Count” value (U2OS; [5])?
A: 252 and 108

Q: What about the “Population Apoptotic (%)” value (U2OS; [6]) of the same molecule?
A: 70% and 100%

Q: And the “Population Fragmented Nuclei (%)” value (U2OS; [6])?
A: 36% and 16%

Q: And the “Population Healthy Nuclei (%)” value (U2OS; [6])?
A: 47% and 76%

Q: And the “Population Hoechst High Intensity Objects (%)” value (U2OS; [6])?
A: 3% and 5%

Q: And the “Population Membrane Permeable-Phenotype (%)” value (U2OS; [6])?
A: 25% and 17%

Q: What about the “Population Mitochondria Different-Phenotype (%)” value (U2OS; [6]) of the same molecule?
A: 27% and 23%

Q: What about the “Population Normal (%)” value (U2OS; [6]) of the same molecule?
A: 96% and 94%

Q: What about the “Population Pyknosed Nuclei (%)” value (U2OS; [6]) of the same molecule?
A: 16% and 7%

Q: And the “Population Tubulin-Different-Phenotype (%)” value (U2OS; [6])?
A: 25% and 13%

Q: And the “Total Cell Count” value (U2OS; [6])?
A: 200 and 112

Q: What about the “Population Apoptotic (%)” value (U2OS; [1]) of the same molecule?
A: 86% and 83%

Q: What about the “Population Fragmented Nuclei (%)” value (U2OS; [1]) of the same molecule?
A: 17% and 18%

Q: And the “Population Healthy Nuclei (%)” value (U2OS; [1])?
A: 74% and 76%

Q: And the “Population Hoechst High Intensity Objects (%)” value (U2OS; [1])?
A: 3% and 4%

Q: And the “Population Membrane Permeable-Phenotype (%)” value (U2OS; [1])?
A: 8% and 12%

Q: What about the “Population Mitochondria Different-Phenotype (%)” value (U2OS; [1]) of the same molecule?
A: 3% and 7%

Q: And the “Population Mitotic Cells (%)” value (U2OS; [1])?
A: 13% and 16%

Q: What about the “Population Normal (%)” value (U2OS; [1]) of the same molecule?
A: 96% and 95%

Q: What about the “Population Pyknosed Nuclei (%)” value (U2OS; [1]) of the same molecule?
A: 8% and 5%

Q: What about the “Population Tubulin-Different-Phenotype (%)” value (U2OS; [1]) of the same molecule?
A: 3% and 5%

Q: What about the “Total Cell Count” value (U2OS; [1]) of the same molecule?
A: 291 and 121

Q: And the “Population Apoptotic (%)” value (U2OS; [2])?
A: 58% and 100%

Q: What about the “Population Fragmented Nuclei (%)” value (U2OS; [2]) of the same molecule?
A: 36% and 21%

Q: What about the “Population Healthy Nuclei (%)” value (U2OS; [2]) of the same molecule?
A: 43% and 70%

Q: And the “Population Hoechst High Intensity Objects (%)” value (U2OS; [2])?
A: 5%

Q: What about the “Population Membrane Permeable-Phenotype (%)” value (U2OS; [2]) of the same molecule?
A: 21% and 13%

Q: What about the “Population Mitochondria Different-Phenotype (%)” value (U2OS; [2]) of the same molecule?
A: 22% and 19%

Q: And the “Population Normal (%)” value (U2OS; [2])?
A: 94%

Q: What about the “Population Pyknosed Nuclei (%)” value (U2OS; [2]) of the same molecule?
A: 19% and 8%

Q: And the “Population Tubulin-Different-Phenotype (%)” value (U2OS; [2])?
A: 17% and 7%

Q: And the “Total Cell Count” value (U2OS; [2])?
A: 210 and 126

Q: And the “Population Apoptotic (%)” value (U2OS; [3])?
A: 84% and 76%

Q: What about the “Population Fragmented Nuclei (%)” value (U2OS; [3]) of the same molecule?
A: 16% and 19%

Q: And the “Population Healthy Nuclei (%)” value (U2OS; [3])?
A: 74% and 69%

Q: What about the “Population Hoechst High Intensity Objects (%)” value (U2OS; [3]) of the same molecule?
A: 3%

Q: And the “Population Membrane Permeable-Phenotype (%)” value (U2OS; [3])?
A: 5% and 8%

Q: What about the “Population Mitochondria Different-Phenotype (%)” value (U2OS; [3]) of the same molecule?
A: 3% and 5%

Q: And the “Population Mitotic Cells (%)” value (U2OS; [3])?
A: 15% and 23%

Q: What about the “Population Normal (%)” value (U2OS; [3]) of the same molecule?
A: 96%

Q: What about the “Population Pyknosed Nuclei (%)” value (U2OS; [3]) of the same molecule?
A: 9% and 10%

Q: And the “Population Tubulin-Different-Phenotype (%)” value (U2OS; [3])?
A: 3%

Q: What about the “Total Cell Count” value (U2OS; [3]) of the same molecule?
A: 425 and 166

Q: What about the “Population Apoptotic (%)” value (U2OS; [4]) of the same molecule?
A: 61% and 85%

Q: What about the “Population Fragmented Nuclei (%)” value (U2OS; [4]) of the same molecule?
A: 35% and 25%

Q: What about the “Population Healthy Nuclei (%)” value (U2OS; [4]) of the same molecule?
A: 46% and 60%

Q: What about the “Population Hoechst High Intensity Objects (%)” value (U2OS; [4]) of the same molecule?
A: 4%

Q: What about the “Population Membrane Permeable-Phenotype (%)” value (U2OS; [4]) of the same molecule?
A: 20% and 12%

Q: What about the “Population Mitochondria Different-Phenotype (%)” value (U2OS; [4]) of the same molecule?
A: 17% and 12%

Q: What about the “Population Mitotic Cells (%)” value (U2OS; [4]) of the same molecule?
A: 38% and 14%

Q: And the “Population Normal (%)” value (U2OS; [4])?
A: 95%

Q: What about the “Population Pyknosed Nuclei (%)” value (U2OS; [4]) of the same molecule?
A: 17% and 14%

Q: And the “Population Tubulin-Different-Phenotype (%)” value (U2OS; [4])?
A: 11% and 3%

Q: And the “Total Cell Count” value (U2OS; [4])?
A: 236 and 151
